Consider nine molecules from ChEMBL document CHEMBL2062424, “Bioactive sesquiterpenoids from the rhizomes of Acorus calamus” (J Nat Prod, 2012).

The structures appear in SMILES notation. The source made the active and inactive calls. The calls are words filed in the database; no cut-off is given here.

Holding throughout (format): functional, cell-based
For one test, the system named is HCT-8. Kind of test: Cytotoxicity against human HCT8 cells by MTT assay.
The next test has as its system Bel-7402. As to the kind of experiment: Cytotoxicity against human Bel7402 cells by MTT assay. (In general: Formazan colour is commonly taken as a measure of viable cells.)
The test system of a further test is BGC-823. Kind of test: Cytotoxicity against human BGC823 cells by MTT assay.
The subject of another test is A549. Kind of test: Cytotoxicity against human A549 cells by MTT assay.
For the next test, the system named is A2780. As to the kind of experiment: Cytotoxicity against human A2780 cells by MTT assay.
In another test the test system is HepG2. As to the kind of experiment: Hepatoprotective activity against N-acetyl-p-aminophenol-induced toxicity in human HepG2 cells at 10 uM after 48 hrs by MTT assay. The essentials:
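HepG2 cells kept in DMEM with 10% fetal calf serum plus penicillin/streptomycin at 37 °C, 5% CO2, passaged with 0.25% trypsin/0.02% EDTA. After seeding and overnight incubation, 10 μM test sample added together with APAP (8 mM final) for 48 h. MTT (0.5 mg/mL) added for 4 h, formazan dissolved in DMSO, absorbance at 570 nm. Bicyclol 10 μM as positive control; mean ± SD, n = 3.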

With `C[C@@H]1CC[C@]2(O)O[C@]13C=C(C(C)(C)O)C(=O)[C@H]3[C@@H]2C` [CALAMUSIN B], the IC50 with HCT-8, with Bel-7402, with BGC-823, in the test on A549 and with A2780 was greater than 10 µM in each case.

Take `Cc1ccc(C(C)C)c2c1[C@H](O)C[C@@](C)(O)[C@H]2O` [CALAMUSIN H]: the IC50 in the test with HCT-8, in the test on Bel-7402, in the test on BGC-823, with A549 and in the test on A2780 was greater than 10 µM each time.

Take `CC(C)=C1C(=O)C[C@@H](C)[C@@]2(O)CC[C@H](C)C(=O)[C@@H]12` [CALAMUSIN G]: the half-maximal inhibitory concentration (IC50) in the test with HCT-8, with Bel-7402, with BGC-823, in the test on A549 and in the test with A2780 was greater than 10 µM throughout. Besides, the result in the test with HepG2 was Active.

Turning to `CC1=C[C@H](O)[C@]2(CC1=O)[C@H](C)CC(=O)[C@H]2C(C)C` [CALAMUSIN E], the IC50 with HCT-8, in the test on Bel-7402, in the test on BGC-823, in the test on A549 and in the test on A2780 was greater than 10 µM throughout.

Turning to `C[C@]1(O)CC[C@H](O)[C@@]2(C)CCC(=O)C=C12` [CALAMUSIN I], the IC50 in the test with HCT-8, in the test with Bel-7402, in the test on BGC-823, in the test with A549 and in the test on A2780 was greater than 10 µM throughout. Further, in the test with HepG2, the outcome was Active.

For the molecule `CC1=CCC23OC(C(C)(C)O)(CC12O)C(=O)C=C3C` (racemic), the IC50 in the test with HCT-8, with Bel-7402, in the test with BGC-823, in the test with A549 and in the test on A2780 was greater than 10 µM in each case. Moreover, in the test on HepG2, the outcome was Active.

On to `C[C@@H]1C(=O)CC[C@@H](C)[C@]2(O)C=C(C(C)(C)O)C(=O)[C@@H]12` [CALAMUSIN A], for which the IC50 in the test with HCT-8, in the test on Bel-7402, in the test with BGC-823, in the test with A549 and in the test on A2780 was greater than 10 µM each time.

As for `CC(C)[C@]1(O)C(=O)C[C@H](C)[C@@]12CC[C@](C)(O)C(=O)C2`, the IC50 with HCT-8, with Bel-7402, with BGC-823, in the test with A549 and in the test on A2780 was greater than 10 µM in each case. For the same molecule, in the test on HepG2, the outcome was Active.

For `CC1=C[C@@H](O)[C@@]2(CC1=O)[C@@H](C(C)C)C(=O)C[C@@H]2C` (relative stereo), the concentration for half-maximal inhibition (IC50) with HCT-8, in the test with Bel-7402, in the test on BGC-823, with A549 and with A2780 was greater than 10 µM each time.

By IC50 is commonly meant the point on the concentration scale where inhibition reaches its midpoint. Read a high IC50 as lower potency.
